Measurements taken from paper PMC5010146 (European journal of medicinal chemistry, 2016).
One block for each compound: values may come before it.

Tests used:
[1] = molecular target: T1, 15-LOX-1 (Homo sapiens, UniProt P16050); test: 15-LOX-1 enzyme inhibition, UV absorbance; type: biochemical
T1 sequence (P16050 1-662): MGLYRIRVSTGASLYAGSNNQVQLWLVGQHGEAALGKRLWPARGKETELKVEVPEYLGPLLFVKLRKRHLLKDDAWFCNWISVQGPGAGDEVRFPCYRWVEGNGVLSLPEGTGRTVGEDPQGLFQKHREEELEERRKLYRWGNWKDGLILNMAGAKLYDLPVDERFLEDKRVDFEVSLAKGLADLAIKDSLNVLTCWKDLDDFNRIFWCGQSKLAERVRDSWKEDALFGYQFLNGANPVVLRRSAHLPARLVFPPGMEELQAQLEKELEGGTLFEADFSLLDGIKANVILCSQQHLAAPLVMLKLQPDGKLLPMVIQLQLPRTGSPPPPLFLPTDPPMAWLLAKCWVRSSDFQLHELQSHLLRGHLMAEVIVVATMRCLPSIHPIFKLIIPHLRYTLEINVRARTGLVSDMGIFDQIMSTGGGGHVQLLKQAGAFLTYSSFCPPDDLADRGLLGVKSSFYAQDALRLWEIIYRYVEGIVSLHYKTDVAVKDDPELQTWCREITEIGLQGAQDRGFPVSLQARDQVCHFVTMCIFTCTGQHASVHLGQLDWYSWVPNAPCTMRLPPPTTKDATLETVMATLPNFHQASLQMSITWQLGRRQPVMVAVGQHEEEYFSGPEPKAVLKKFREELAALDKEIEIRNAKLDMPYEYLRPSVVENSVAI

[2] = molecular target: T2, human 15-lipoxygenase-1 (15-LOX-1) (Homo sapiens, UniProt P16050); test: Michaelis-Menten enzyme kinetics analysis of 15-LOX-1 inhibition; type: biochemical; conditions: Lineweaver-Burk: Km increases, Vmax constant
T2 sequence (P16050 1-662): T1 sequence (P16050 1-662)

[3] = tested on: HT-22 cells; test: Glutamate-induced cell death, xCELLigence impedance and MTT; type: cell-based
[4] = tested on: HT-22 cells; test: Glutamate-induced lipid peroxidation, BODIPY staining, FACS; type: cell-based; conditions: 1 μM, 16 h after initiation of glutamate challenge
Procedure, shortened: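 HT-22 cells were seeded at 5x10^4 per well, left overnight, then exposed to 4 mM glutamate with or without test compound (10 µM) or 1 µM reference inhibitor for 6–7 h or 14–16 h. Staining used BODIPY 581/591 C11 (2 µM final, 1 h, 37°C). The red-to-green fluorescence shift was read by FACS at 488 nm excitation. At least three independent experiments, triplicates.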

[5] = tested on: 15-LOX-1; conditions: mouse, transient cerebral ischemia; cited from earlier work

SMILES: CCCCNC(=O)c1cc(Cc2ccccc2)sc1N [Compound 3n, 2-amino-5-benzyl-N-butylthiophene-3-carboxamide]
inhibitory potency in words [1]: inactive

SMILES: CCCCNC(=O)c1cc(-c2ccccc2)sc1N [Compound A9, 2-amino-N-butyl-5-phenylthiophene-3-carboxamide]
mechanism of 15-LOX-1 inhibition [2]: competitive inhibition
time of addition after glutamate challenge at which cells were still protected ([3]; post-treatment 5 and 10 μM, added 2-8 h after glutamate): up to 8 h

SMILES: c1ccc2c(c1)SCc1c-2[nH]c2ccccc12 [PD-146176]
effect on boost of lipid peroxides [4]: significantly attenuated
protection against glutamate toxicity compared with ThioLox ([3]; 1 μM): Comparable results
effect on infarct size [5]: significantly reduced the infarct size

Second part, the compound after the results:

inhibitory potency in words [1]: inactive
SMILES: CCCCNC(=O)c1cc(-c2ccc(Cl)cc2)sc1N [Compound 3l, 2-amino-N-butyl-5-(4-chlorophenyl)thiophene-3-carboxamide]

inhibitory potency in words [1]: inactive
SMILES: CCCCNC(=O)c1cc(-c2ccc(Br)cc2)sc1N [Compound 3m, 2-amino-5-(4-bromophenyl)-N-butylthiophene-3-carboxamide]
